Reference: ChEMBL document CHEMBL4819003, “Optimization of novel oxidative DIMs as Nur77 modulators of the Nur77-Bcl-2 apoptotic pathway” (Eur J Med Chem, 2021)
Blank lines part the entries; values can stand above or below the compound they belong to. Calls of active or inactive are those of the source. No cut-off for these calls is given here.

Tests used:
[1] = Half life in female Sprague-Dawley rat at 0.5 mg/kg, iv measured for 36 hrs by LC-MS/MS analysis; format: ADME, organism-based; details: in vivo
[2] = Clearance in male Sprague-Dawley rat at 0.5 mg/kg, iv measured for 36 hrs by LC-MS/MS analysis; format: ADME, organism-based; details: in vivo
[3] = MRT(0 to t) in female Sprague-Dawley rat at 5 mg/kg, po measured for 36 hrs by LC-MS/MS analysis; format: ADME, organism-based; details: in vivo
[4] = MRT(0 to t) in male Sprague-Dawley rat at 0.5 mg/kg, iv measured for 36 hrs by LC-MS/MS analysis; format: ADME, organism-based; details: in vivo
[5] = Cmax in female Sprague-Dawley rat at 5 mg/kg, po measured for 36 hrs by LC-MS/MS analysis; format: ADME, organism-based; set-up: route oral, time 36 hrs, dose 5 mg/kg; details: in vivo
[6] = AUC (0 to t) in male Sprague-Dawley rat at 5 mg/kg, po measured for 36 hrs by LC-MS/MS analysis; format: ADME, organism-based; set-up: dose 5 mg/kg, time 36 hrs; details: in vivo
In short: (§1)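 Sprague-Dawley rats (200–220 g), three per sex per route, were dosed at 0.5 mg/kg IV or 5 mg/kg PO in DMSO/Tween-80/water (1:5:94). Heparinized blood was drawn from 5 min to 36 h after IV dosing and from 1 h to 36 h after oral dosing. Plasma was deproteinized with methanol (2% HCl) plus carbamazepine internal standard, measured by LC-MS/MS, and reported as mean ± SD.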

[7] = AUC (0 to t) in male Sprague-Dawley rat at 0.5 mg/kg, iv measured for 36 hrs by LC-MS/MS analysis; format: ADME, organism-based; set-up: time 36 hrs, dose 0.5 mg/kg; details: in vivo; in short: as §1
[8] = MRT(0 to t) in female Sprague-Dawley rat at 0.5 mg/kg, iv measured for 36 hrs by LC-MS/MS analysis; format: ADME, organism-based; details: in vivo
[9] = Cmax in male Sprague-Dawley rat at 5 mg/kg, po measured for 36 hrs by LC-MS/MS analysis; format: ADME, organism-based; set-up: route oral, time 36 hrs, dose 5 mg/kg; details: in vivo
[10] = target: T1, Nuclear receptor subfamily 4immunitygroup A member 1 (Homo sapiens, UniProt P22736); test: Modulation of Myc-Nur77 (unknown origin) transfected in human HEK293T cells co-transfected with Flag-tagged Bcl2 assessed as interaction of Nur77 with Bcl2 at 0.5 uM measured after 1 to 3 hrs by co-immunoprecipitation assay; format: cell-based; details: filed as modulator, time 1-3 hrs
In short: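 HEK293T cells cotransfected with Flag-Bcl-2 and Myc-Nur77 were treated with or without 0.5 μM compound over the indicated times. They were lysed in Triton X-100 buffer with protease inhibitors; 5% of lysate was kept as input. Lysate was immunoprecipitated with anti-Flag at 4 °C for 12 h, then protein A-Sepharose for 3 h, washed three times in PBS and western blotted.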

[11] = MRT(0 to t) in male/female Sprague-Dawley rat at 5 mg/kg, po measured for 36 hrs by LC-MS/MS analysis; format: ADME, organism-based; details: both, in vivo
In short: (§2)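 Sprague-Dawley rats (200–220 g), four per route group (2 male, 2 female), given 0.5 mg/kg IV or 5 mg/kg orally in DMSO/T-80/H2O (1:5:94). Heparinized blood was sampled at 5 min–36 h after IV and at 0.5, 1, 3, 4, 6, 8, 10, 12, 24 and 36 h after oral dosing. Plasma was methanol (2% HCl)-precipitated with carbamazepine internal standard and quantified by LC-MS/MS. Parameters reported as mean ± SD.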

[12] = Cmax in male/female Sprague-Dawley rat at 5 mg/kg, po measured for 36 hrs by LC-MS/MS analysis; format: ADME, organism-based; set-up: route oral, time 36 hrs, dose 5 mg/kg; details: both, in vivo
[13] = Toxicity in mammary tumor MMTV-PyMT mouse model assessed as changes in body weight at 3 mg/kg, po administered daily for 14 days; format: organism-based; details: in vivo, 336 h, time 14 day
In short: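 Female MMTV-PyMT transgenic mice (FVB/N background), 12 weeks old, randomized n = 6 per group. They received daily oral gavage of 3 mg/kg for 14 days. Drug was dissolved in DMSO and diluted with saline containing 5.0% Tween-80 to 3 mg/mL final. Body weight was recorded after 14 days against untreated controls, mean ± SD.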

[14] = Oral bioavailability in male/female Sprague-Dawley rat at 5 mg/kg measured for 36 hrs by LC-MS/MS analysis; format: ADME, organism-based; details: both, in vivo; in short: as §2
[15] = MRT(0 to t) in male/female Sprague-Dawley rat at 0.5 mg/kg, iv measured for 36 hrs by LC-MS/MS analysis; format: ADME, organism-based; details: in vivo; in short: as §2
[16] = test system: MDA-MB-231; test: Induction of apoptosis in human MDA-MB-231 cells assessed as PARP cleavage at 0.5 uM measured after 6 hrs by western blot assay relative to Di(1H-indol-3-yl)(4-(trifluoromethyl)phenyl)methylium methanesulfonate; format: functional
In short: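 MDA-MB-231 in DMEM with 10% FBS, 0.5 µM for 6 h, then PARP western blot with 1:1000 primary antibodies and ECL. Cleaved PARP/PARP band intensity ratio expressed relative to the reference methylium methanesulfonate, whose ratio was set to 1. Mean ± SD, n = 3.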

[17] = target: T1, Nuclear receptor subfamily 4immunitygroup A member 1; test: Modulation of GFP-Nur77-LBD (unknown origin) transfected in human HEK293T cells co-transfected with Flag-tagged Bcl2 assessed as interaction of Nur77 with Bcl2 in mitochondria at 0.5 uM measured after 2 hrs by confocal microscopy; details: filed as modulator
In short: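 HEK293T cells were lipofectamine-cotransfected with Flag-Bcl-2 and GFP-Nur77 or GFP-Nur77-LBD, then given 0.5 μM compound for 2 h. Cells were fixed in 4% paraformaldehyde, permeabilised with 0.1% Triton X-100, blocked in 1% BSA and stained with anti-Flag plus DAPI. Mitochondrial colocalisation with Bcl-2 was read by confocal microscopy.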

[18] = Selectivity index, ratio of IC50 for human NCM460 cells to IC50 for human SW-620 cells
[19] = AUC (0 to t) in male/female Sprague-Dawley rat at 0.5 mg/kg, iv measured for 36 hrs by LC-MS/MS analysis; format: ADME, organism-based; set-up: dose 0.5 mg/kg, time 36 hrs; details: both, in vivo
In short: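 Four Sprague-Dawley rats per route (2 male, 2 female; 200–220 g) received 0.5 mg/kg IV or 5 mg/kg PO in DMSO/Tween-80/water (1:5:94). Heparinized blood was taken at 5 min–36 h after IV dosing and at 0.5, 1, 3, 4, 6, 8, 10, 12, 24 and 36 h after oral dosing. Methanol (2% HCl) precipitation with carbamazepine internal standard preceded LC-MS/MS; values are mean ± SD.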

[20] = test system: SW-620; test: Induction of apoptosis in human SW-620 cells assessed as PARP cleavage at 0.5 uM measured after 6 hrs by western blot assay; format: functional, cell-based
In short: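 Cells exposed to 0.5 µM for 6 h. Lysates resolved by SDS-PAGE and blotted to PVDF, blocked in 5% milk/TBST, probed with primary antibodies at 1:1000, ECL detection. Apoptosis scored as the densitometric ratio of cleaved PARP band to intact PARP band; mean ± SD, n = 3.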

[21] = target: T1, Nuclear receptor subfamily 4immunitygroup A member 1; test: Modulation of Myc-Nur77-LBD (unknown origin) transfected in human HEK293T cells assessed as induction of Myc-Nur77 mitochondrial targeting by measuring increase in Myc-Nur77 accumulation in mitochondria at 0.5 uM measured after 2 hrs by Mito-tracker dye based confocal microscopy method; details: filed as modulator
In short: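 HEK293T cells transfected with Myc-Nur77-LBD were given 0.5 μM compound for 2 h, stained with Mito-Tracker and immunostained. Nur77 mitochondrial localisation was visualised by confocal microscopy.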

T1 sequence (P22736 whole entry): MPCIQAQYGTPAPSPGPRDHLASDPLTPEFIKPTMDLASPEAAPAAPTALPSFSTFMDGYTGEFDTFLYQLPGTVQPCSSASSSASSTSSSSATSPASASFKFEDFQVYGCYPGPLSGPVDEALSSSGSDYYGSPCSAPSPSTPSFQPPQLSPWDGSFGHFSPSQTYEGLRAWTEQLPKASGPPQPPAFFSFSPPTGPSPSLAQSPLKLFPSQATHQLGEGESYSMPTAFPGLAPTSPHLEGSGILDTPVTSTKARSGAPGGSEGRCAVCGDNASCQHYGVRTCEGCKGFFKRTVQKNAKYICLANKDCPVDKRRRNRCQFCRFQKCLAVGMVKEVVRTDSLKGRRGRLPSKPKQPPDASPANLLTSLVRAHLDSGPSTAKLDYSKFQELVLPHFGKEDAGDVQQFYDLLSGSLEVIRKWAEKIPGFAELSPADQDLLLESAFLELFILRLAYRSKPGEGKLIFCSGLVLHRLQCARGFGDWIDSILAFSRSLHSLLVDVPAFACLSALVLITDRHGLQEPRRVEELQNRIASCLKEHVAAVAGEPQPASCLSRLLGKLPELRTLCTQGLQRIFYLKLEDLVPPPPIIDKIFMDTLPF

half-life [1]: 5.91 h | clearance [2]: 7.5 mL/min/kg | MRT last at 36 h [3]: 14.5 h | MRT last at 36 h [4]: 4.31 h | Cmax [5]: 203 ng/mL | AUC(0-t) at 36 h [6]: 2250 ng·h/mL | AUC(0-t) at 36 h [7]: 1120 ng·h/mL | MRT [8]: 3.59 h | Cmax [9]: 143 ng/mL
Compound: CS(=O)(=O)[O-].FC(F)(F)c1ccc([C+](c2c[nH]c3ccccc23)c2c[nH]c3ccccc23)cc1

Activity [10]: Active | MRT last at 36 h [11]: 9.59 h | Cmax [12]: 57.9 ng/mL | bioavailability [14]: 14.6% | MRT [15]: 0.56 h | Activity [17]: Active | AUC(0-t) at 36 h [19]: 501 ng·h/mL | Activity [21]: Active
Compound: CS(=O)(=O)[O-].Cn1cc([C+](c2ccc(C(F)(F)F)cc2)c2c[nH]c3ccccc23)c2ccccc21
Activity [13]: Non-Toxic | fold change (FC) [16]: 8.93 | Ratio IC50 [18]: 50 | Activity [20]: Active
